Data on three compounds can be found in ChEMBL document CHEMBL2202985, “Novel series of 3-amino-N-(4-aryl-1,1-dioxothian-4-yl)butanamides as potent and selective dipeptidyl peptidase IV inhibitors” (Bioorg Med Chem Lett, 2012).

Each structure is given as a SMILES string. Activity calls are given as the source filed them. No cut-off for these calls is given here.

Data set [1] deals with Mus musculus. The experiment in a line: Inhibition of DPP4 in mouse plasma at 30 to 100 mg/kg, po. It is filed as functional, organism-based.
For the next data set, the species on record is Homo sapiens. The data set is described as follows: Metabolic stability in human. It is filed as ADME, organism-based. Conditions: in vivo.
Data set [2] is filed under the species Mus musculus. The data set is described as follows: Metabolic stability in mouse. The class given is ADME, organism-based. Conditions: in vivo.
Data set [3] concerns Mus musculus. The experiment in a line: Antidiabetic activity in po dosed ICR mouse assessed as blood glucose excursion after 20 to 120 mins by oral glucose tolerance test. It is filed as functional, organism-based. In a few lines:
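ICR mice dosed orally with distilled water vehicle or compound at 1, 3 or 10 mg/kg (10 mL/kg). Tail-nick blood glucose read by glucometer 30 min after dosing, then oral glucose challenge 2 g/kg (10 mL/kg). Blood glucose measured from tail bleeds at 20, 40, 60 and 120 min after glucose.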

The test system of data set [4] is Mus musculus. The experiment in a line: Inhibition of DPP4 in po dosed mouse plasma. The class given is functional, organism-based.

As to `N[C@@H](CC(=O)NC1(c2cccc(-n3ccnc3)c2)CCS(=O)(=O)CC1)Cc1cc(F)c(F)cc1F`, the inhibition entry in the data set on Mus musculus [1] was “inactive”. The Stability entry in the data set listed under Homo sapiens and in the data set listed under Mus musculus [2] was “Stable” throughout.

As for `N[C@@H](CC(=O)NC1(c2cccc(-c3cncs3)c2)CCS(=O)(=O)CC1)Cc1cc(F)c(F)cc1F`, the inhibition result with Mus musculus [1] was “inactive”. The Stability entry in the data set listed under Homo sapiens and in the data set listed under Mus musculus [2] was “Stable” in each case.

Regarding `N[C@@H](CC(=O)NC1(c2nc(-c3ccccc3)cs2)CCS(=O)(=O)CC1)Cc1cc(F)c(F)cc1F`, in the data set with Mus musculus [3], the Activity entry is “Dose-dependent effect”. Moreover, in the data set on Mus musculus [4], the inhibition entry is “Dose-dependent effect”. Further, the Stability entry in the data set filed under Homo sapiens and in the data set listed under Mus musculus [2] was “Stable” in each case.
